According to ChEMBL document CHEMBL1944526, “Diamine and aminoalcohol derivatives active against Trypanosoma brucei” (Bioorg Med Chem Lett, 2012):
pEC50: −log10 of the molar value. The source made the active and inactive calls. The calls are words filed in the database; no cut-off is given here.

Key:
[1] = tested on: Trypanosoma brucei rhodesiense; assay: Antitrypanosomal activity against bloodstream form of Trypanosoma brucei rhodesiense EATRO3 after 72 hrs by alamar blue assay; format: functional, organism-based; conditions: EATRO3, 72 h
How it was run: (§1)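 Bloodstream-form parasites were grown in HMI-9 with 20% heat-inactivated FBS at 37 °C and 5% CO2. They were seeded at 2 × 10^3 cells/ml (T. b. rhodesiense EATRO3) or 2 × 10^4 cells/ml (T. b. gambiense ELIANE) and exposed to a compound dilution series for 72 h. Untreated cells with matching DMSO served as controls. Alamar Blue fluorescence was read at ex 550/em 590 nm, and EC50 was derived from it.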

[2] = Selectivity index, ratio of CC50 for african green monkey Vero cells to EC50 for Trypanosoma brucei rhodesiense EATRO3; format: toxicity, cell-based; conditions: read-out: Ratio CC50/EC50
How it was run: (§2)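 Vero cells were grown in DMEM with 10% heat-inactivated FBS and seeded at 5 × 10^4 cells/ml. They were exposed to 4–35 (units as printed unclear) compound concentrations for 72 h at 37 °C and 5% CO2. CC50 came from Alamar Blue fluorescence (ex 550/em 590 nm). SI = CC50 (Vero) / EC50 (parasite, 72 h Alamar Blue assay).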

[3] = tested on: Trypanosoma brucei rhodesiense; assay: Antitrypanosomal activity against bloodstream form of Trypanosoma brucei rhodesiense EATRO3 assessed as alteration of flagellar pocket at […] after 24 hrs by microscopic analysis; format: functional, organism-based
How it was run: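 Live bloodstream-form T. b. rhodesiense EATRO3, cultured in HMI-9 with 20% heat-inactivated FBS at 37 °C and 5% CO2, were treated for 24 h. Flagellar pocket morphology was imaged with Nomarski optics and compared against untreated parasites.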

[4] = tested on: Trypanosoma brucei gambiense; assay: Antitrypanosomal activity against bloodstream form of Trypanosoma brucei gambiense ELIANE after 72 hrs by alamar blue assay; format: functional, organism-based; how it was run: as §1
[5] = Selectivity index, ratio of CC50 for african green monkey Vero cells to EC50 for Trypanosoma brucei gambiense ELIANE; format: toxicity, cell-based; conditions: read-out: Ratio CC50/EC50; how it was run: as §2

SMILES	pEC50 [1]	selectivity ratio [2]	also measured
N=C(N)c1ccc(OCCCCCOc2ccc(C(=N)N)cc2)cc1	8.43	–	–
CCCCCCCCCCC(CO)NCC (racemic)	5.96	–	–
CCCCCCCCCCCCCCC(O)CNCCCCCC (racemic)	< 5.60	–	–
CCCCCCCCCCCCCCC(O)CN(CC)CC (racemic)	5.70	19.9	–
CCCCCCCCCCCCCCC(O)CN1CCN(C)CC1 (racemic)	6.28	23.7	Activity [3]: Active; pEC50 [4]: 6.37; selectivity ratio [5]: 28.8
CCCCCCCCCCCCCCC(O)CN1CCOCC1 (racemic)	< 5.60	–	–
CCCCCCCCCCCCCCC(CNCC)NC(=O)OC(C)(C)C (racemic)	6.15	38.8	–
CCCCCCCCCCCCCCC(CO)N(CC)CC (racemic)	6.14	–	–
CCCCCCCCCCCCCCC(O)CNC1CCCCC1 (racemic)	6.10	–	–
CCCCCCCCCCCCCCC(CO)NCC (racemic)	5.94	39.1	–

Second part, led by results:

pEC50 [1]	SMILES	selectivity ratio [2]	also measured
< 5.60	CCCCCCCCCCCCCCC(CNCCCCCC)NC(=O)OC(C)(C)C (racemic)	–	–
< 5.60	CCCCCCCCCCCCCCC(CNC(=O)CCC(=O)O)NC(=O)OC(C)(C)C (racemic)	–	–
6.23	CCCCCCCCCCCCCCCCC(CO)NCC (racemic)	27.7	Activity [3]: Active; pEC50 [4]: 6.35; selectivity ratio [5]: 35.9
6.36	CCCCCCCCCCCCCCC(O)CNC(C)C (racemic)	27.1	Activity [3]: Active; pEC50 [4]: 6.48; selectivity ratio [5]: 35.8
5.75	CCCCCCCCCCCCCCC(O)CN1CCN(CCCC)CC1 (racemic)	–	–
6.09	CCCCCCCCCCCCCCC(CO)NCCCC (racemic)	–	–
< 5.60	CCCCCCCCCCCCCCC(N)CO (racemic)	–	–
< 5.60	CCCCCCCCCCCCCCC(COCc1ccccc1)NC(=O)CCC(=O)O (racemic)	–	–
6.02	CCCCCCCCCCCCCCC(CN)NC(=O)OC(C)(C)C (racemic)	17	–
< 5.60	CCCCCCCCCCCCCCC(N)CNCC(=O)O (racemic)	–	–
< 5.60	CCCCCCCCCCCCCCC(CO)NC(=O)CCCC(=O)O (racemic)	–	–
6.73	Cc1ccc(C(=O)Nc2ccc(S(=O)(=O)O)c3cc(S(=O)(=O)O)cc(S(=O)(=O)O)c23)cc1NC(=O)c1cccc(NC(=O)Nc2cccc(C(=O)Nc3cc(C(=O)Nc4ccc(S(=O)(=O)O)c5cc(S(=O)(=O)O)cc(S(=O)(=O)O)c45)ccc3C)c2)c1 [SURAMIN]	–	–
